From paper PMC4910733 (Oncoimmunology, 2015) come the findings set out here.

Series [1] concerns HL cell lines, isolated MSC. Description: Toxicity by mitochondrial potential. Type of series: cell-based, human. As to conditions: for toxic effect (mitochondrial potential, JC-1): HL cell lines or isolated MSC, 2.5 up to 10 μM, 48, 72 and 96 h (not shown).
In series [2] the test system is NK cell killing of HL cell lines (L428, L540, KMH2). Type of series: cell-based, human. As to conditions: L428 and L540 treated 24 h at 10 μM, E:T 10:1. A digest of the protocol:
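NK cells purified to >96%, stimulated with 0.5 µg/mL PHA plus 10 ng/mL rIL-2, then cultured 15 d in RPMI1640 with 10% FCS and rIL-2; n = 6. Target HL cells were pre-exposed 24 h to medium, DMSO or test compound (10 µM). 4-h 51Cr release at E:T 10:1. Some effectors received anti-NKG2D mAb (5 µg/mL) or isotype control. Specific lysis = (experimental − spontaneous)/(maximum − spontaneous).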

The target of series [3] is Recombinant human MMP-14 catalytic domain (Homo sapiens, UniProt P50281). Kind of series: MMP inhibition assay. Type of series: biochemical. As to conditions: read-out: MMP14 IC50; average of three determinations, SD <10%. A digest of the protocol: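 Recombinant human MMP-14 catalytic domain (1.0 nM final) was preincubated 3 h at 25°C with test compound in 50 mM Tris pH 7.5, 150 mM NaCl, 10 mM CaCl2, 0.05% Brij-35, 1% DMSO. Substrate Mca-Lys-Pro-Leu-Gly-Leu-Dap(Dnp)-Ala-Arg-NH2 at 2 µM final. Fluorescence (ex 325/em 400 nm) read every 15 s for 20 min, in duplicate. IC50 from vi/vo = 1/(1+[I]/IC50).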

In series [4] the target is T1, Recombinant human ADAM10 (Homo sapiens, UniProt O14672).
T1 sequence (O14672 214-748): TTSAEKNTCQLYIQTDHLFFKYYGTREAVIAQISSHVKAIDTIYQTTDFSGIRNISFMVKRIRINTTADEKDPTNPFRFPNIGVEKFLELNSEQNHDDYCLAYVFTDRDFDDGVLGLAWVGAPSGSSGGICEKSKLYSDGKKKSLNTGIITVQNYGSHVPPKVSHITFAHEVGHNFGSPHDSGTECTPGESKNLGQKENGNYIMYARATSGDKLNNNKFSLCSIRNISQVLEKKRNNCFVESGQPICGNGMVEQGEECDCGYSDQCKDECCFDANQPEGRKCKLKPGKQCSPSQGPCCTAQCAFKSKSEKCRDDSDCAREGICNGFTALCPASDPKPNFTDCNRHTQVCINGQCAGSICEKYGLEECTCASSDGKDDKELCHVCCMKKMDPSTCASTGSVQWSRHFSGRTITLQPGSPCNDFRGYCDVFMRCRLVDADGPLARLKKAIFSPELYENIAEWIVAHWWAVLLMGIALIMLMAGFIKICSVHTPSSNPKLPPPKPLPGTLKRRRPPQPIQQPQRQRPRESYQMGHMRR
Description: In vitro enzymatic inhibition assay. Type of series: biochemical. The settings on record: read-out: ADAM10 IC50; average of three determinations, SD <10%.

Series [5] deals with MMP-9 (Homo sapiens, UniProt P14780). Description: MMP inhibition assay. As to conditions: read-out: MMP9 IC50; average of three determinations, SD <10%. Type of series: biochemical. In outline: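 APMA-activated MMP-9 (1 mM, 1 h, 37°C), 1.3 nM final, was preincubated with test compound 3 h at 25°C in 50 mM Tris pH 7.5, 150 mM NaCl, 10 mM CaCl2, 0.05% Brij-35, 1% DMSO. Fluorogenic substrate Mca-Lys-Pro-Leu-Gly-Leu-Dap(Dnp)-Ala-Arg-NH2 at 2 µM final. Cleavage monitored (ex 325/em 400 nm) every 15 s for 20 min, in duplicate. IC50 via vi/vo = 1/(1+[I]/IC50).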
MMP-9, sequence (P14780 107-707 limits assumed): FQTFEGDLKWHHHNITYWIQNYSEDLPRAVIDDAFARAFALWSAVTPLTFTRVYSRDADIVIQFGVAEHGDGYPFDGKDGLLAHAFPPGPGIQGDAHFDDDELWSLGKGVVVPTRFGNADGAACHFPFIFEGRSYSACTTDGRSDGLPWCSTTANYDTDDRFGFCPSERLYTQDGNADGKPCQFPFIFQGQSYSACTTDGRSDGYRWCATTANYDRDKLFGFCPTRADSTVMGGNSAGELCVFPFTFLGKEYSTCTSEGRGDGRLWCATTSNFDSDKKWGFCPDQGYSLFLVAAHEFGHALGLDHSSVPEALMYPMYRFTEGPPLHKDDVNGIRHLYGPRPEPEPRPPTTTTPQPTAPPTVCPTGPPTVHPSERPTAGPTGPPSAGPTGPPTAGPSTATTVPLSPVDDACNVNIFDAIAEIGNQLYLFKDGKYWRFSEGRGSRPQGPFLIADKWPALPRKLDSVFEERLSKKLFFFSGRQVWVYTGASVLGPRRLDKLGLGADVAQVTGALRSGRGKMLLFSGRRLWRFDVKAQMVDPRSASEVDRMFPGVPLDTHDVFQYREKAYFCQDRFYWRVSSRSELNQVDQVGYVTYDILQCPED

Series [6] addresses T2, MMP-2 (Homo sapiens, UniProt P08253).
T2 sequence (P08253 110-660): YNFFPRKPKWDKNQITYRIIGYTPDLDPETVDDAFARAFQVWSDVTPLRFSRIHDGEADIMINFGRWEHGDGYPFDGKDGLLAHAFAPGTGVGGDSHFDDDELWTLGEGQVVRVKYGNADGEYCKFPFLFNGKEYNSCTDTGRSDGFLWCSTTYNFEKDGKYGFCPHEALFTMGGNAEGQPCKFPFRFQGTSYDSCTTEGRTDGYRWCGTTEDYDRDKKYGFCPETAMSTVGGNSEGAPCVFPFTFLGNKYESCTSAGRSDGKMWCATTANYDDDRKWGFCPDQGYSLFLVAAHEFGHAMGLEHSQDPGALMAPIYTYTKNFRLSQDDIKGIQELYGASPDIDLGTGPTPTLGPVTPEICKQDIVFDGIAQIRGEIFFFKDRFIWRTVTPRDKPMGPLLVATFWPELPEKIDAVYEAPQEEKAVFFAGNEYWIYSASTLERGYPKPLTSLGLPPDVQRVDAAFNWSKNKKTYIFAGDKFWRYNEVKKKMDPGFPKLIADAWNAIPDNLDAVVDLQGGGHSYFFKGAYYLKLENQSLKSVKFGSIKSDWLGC
Kind of series: MMP inhibition assay. Type of series: biochemical. As to conditions: read-out: MMP2 IC50; average of three determinations, SD <10%. A digest of the protocol:
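Pro-MMP-2 was activated with APMA 2 mM, 1 h, 37°C. Enzyme (0.56 nM final) and test compound were incubated 3 h at 25°C in 50 mM Tris pH 7.5, 150 mM NaCl, 10 mM CaCl2, 0.05% Brij-35, 1% DMSO. Mca-Lys-Pro-Leu-Gly-Leu-Dap(Dnp)-Ala-Arg-NH2 at 2 µM final. Fluorescence (ex 325/em 400 nm) recorded every 15 s for 20 min, in duplicate. IC50 from vi/vo = 1/(1+[I]/IC50).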

With `CNC(=O)[C@@H](NC(=O)[C@H](CCCc1ccccc1)[C@H](C)N(O)C=O)C(C)(C)C` [GI254023X], the “toxic effect (mitochondrial potential, JC-1)” value in series [1] is listed as “did not exert any toxic effect”. In series [2], the “increase of NK cell killing” value was 2–3 fold.
Consider `NC(=O)NCCC[C@@H](NS(=O)(=O)c1ccc(OCc2cc(Br)cc(Br)c2)cc1)C(=O)NO` [JG26], for which the “toxic effect (mitochondrial potential, JC-1)” value in series [1] is “did not exert any toxic effect”. The IC50 in series [3] is 19.5 µM; in series [4], 150 nM; in series [5] it was 1630 nM; in series [6], 240 nM. Besides, the “increase of NK cell killing” value in series [2] is 2–3 fold.
For the compound `[Na+].[Na+].[Na+].[O]=[V]([O-])([O-])[O-]` [Na3VO4, sodium orthovanadate], the “toxicity (JC1 staining)” value in series [1] (HL cell lines, 100 μM as pervanadate, 40 min at 37°C (not shown)) is on record as “not toxic”.
